Screens (PubChem)
Most compounds without a hit are left out; they make up all but 1.6% or so of the library.
HSV augment = enhancers of HSV replication in host cells, fold increase, host cell viability; HSV replication augmentation in cells; maximum fold increase; 0.005% of 220,000 active; AID 1956, 2009; in the data active means maximum fold increase above about 1.5; tested in PC3 cells
ABCG2 block = ABCG2 efflux pump inhibitors, primary screen, multiplex with ABCB1, IgMXP3 cells, flow cytometry | Broad substrate specificity ATP-binding cassette transporter ABCG2 (Homo sapiens), Q9UNQ0 | JC-1 efflux | inhibition, % at 6.6 µM | 0.1% of 190,000 active | AID 1325, 2008;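 active means inhibition above 80%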
Target sequence (Q9UNQ0 whole entry, looked up): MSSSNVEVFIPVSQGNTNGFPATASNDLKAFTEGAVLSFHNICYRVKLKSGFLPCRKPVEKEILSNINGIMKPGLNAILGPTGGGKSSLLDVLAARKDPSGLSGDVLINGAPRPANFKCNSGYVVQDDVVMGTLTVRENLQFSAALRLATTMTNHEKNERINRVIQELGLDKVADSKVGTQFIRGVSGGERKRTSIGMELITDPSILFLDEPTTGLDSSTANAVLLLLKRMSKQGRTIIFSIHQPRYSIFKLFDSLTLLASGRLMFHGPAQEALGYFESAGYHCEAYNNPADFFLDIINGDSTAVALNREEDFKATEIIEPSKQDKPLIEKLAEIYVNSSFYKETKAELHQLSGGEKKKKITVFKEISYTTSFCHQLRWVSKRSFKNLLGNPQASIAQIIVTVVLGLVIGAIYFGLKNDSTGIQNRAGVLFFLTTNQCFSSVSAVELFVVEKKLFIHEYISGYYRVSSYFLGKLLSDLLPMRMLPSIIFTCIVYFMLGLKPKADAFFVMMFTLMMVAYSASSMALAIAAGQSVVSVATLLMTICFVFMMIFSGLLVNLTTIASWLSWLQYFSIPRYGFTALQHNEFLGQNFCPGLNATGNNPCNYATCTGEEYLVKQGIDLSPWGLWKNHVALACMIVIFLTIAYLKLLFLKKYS
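test system = two drug-resistant human cell lines, ABCG2 and ABCB1 | amount = 3 million cells/mL final, two lines in 1:1 ratio | reagent = JC-1 transporter substrate | doses = one concentration, 6.6 µM final | incubation = 10 min at 25 °C | signal = flow cytometric JC-1 green MFI at 530 nm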
ABCB1 inh = ABCB1 efflux pump inhibitors, primary screen, cell-based, multiplex, flow cytometry, ABCG2 counter-screen; inhibition, % at 6.6 µM; ATP-dependent translocase ABCB1 (Homo sapiens), P08183; CCRF-Adr cells, JC-1 efflux; 0.067% of 190,000 active; in the data active means inhibition above about 40%;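 further: higher value means more JC-1 retained so stronger ABCB1 efflux block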
p47phox inh = p47phox/p22phox peptide binding inhibitors, primary screen, biochemical, uHTS, NADPH oxidase regulatory subunit | Neutrophil cytosol factor 1 (Homo sapiens), P14598 | inhibition, % at 24.7 µM | fluorescence polarization, 2 h | AID 1274, 2008 | 0.53% of 220,000 active;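 active means inhibition above about 30%, limit read from the data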
PHOSPHO1 block = PubChem AID 1565 | inhibition, % at 13.3 µM | recombinant PHOSPHO1, absorbance phosphatase assay | 1.1% of 290,000 active | Phosphoethanolamine/phosphocholine phosphatase (Homo sapiens), Q8TCT1; in the data active means inhibition above about 60%
PKD1 inh = inhibitors of human PKD1 kinase, biochemical, fluorescence polarization | PKD1 kinase fluorescence polarization assay | inhibition, % (test concentration not listed) | 0.056% of 200,000 active; in the data active means inhibition above about 50%
Hits are given with their value; – = inactive; · = not tested or not shown; ! = not confirmed by another sample.

SMILES | HSV augment | ABCG2 block | ABCB1 inh | p47phox inh | PHOSPHO1 block | PKD1 inh
O=C(O)c1ccccc1N=Nc1c(O)[nH]c2ccc([N+](=O)[O-])cc12 | · | · | · | · | – | ·
O=C(O)c1ccccc1CSc1nc2ccccc2o1 | – | – | – | – | 75 | –
CN1CCN(c2ccc(NC(=S)NC(=O)/C=C/c3ccco3)cc2)CC1 | · | · | · | · | – | ·
O=C(Cn1c(=O)[nH]c2ccccc2c1=O)N1CCN(Cc2ccc3c(c2)OCO3)CC1 | · | · | · | · | – | ·
COC(=O)c1sccc1NC(=O)Nc1cccc(C)c1C | · | · | · | · | 61.0 | ·
Nc1nnc(SC2CC(=O)N(c3ccccc3)C2=O)s1 (stereo not drawn) | – | – | – | – | 97.6 | –
Cc1ccc(S(=O)(=O)NCC(=O)NCC2CCCCC2)cc1C | · | · | · | · | – | ·
CN(c1ccc(C(=O)N/N=C/c2cccc([N+](=O)[O-])c2)cc1)S(=O)(=O)c1ccccc1 | · | · | · | · | – | ·
O=C(O)CCc1ccc(-c2cccs2)n1CC(=O)Nc1ccccc1C(F)(F)F | – | – | – | – | – | –
O=C1c2cccc3cccc(c23)C(=O)N1c1ccc2ncccc2c1 | – | – | – | 35 | – | –
CCc1cccc(NC(=O)CCc2c(C)nn(-c3ccc(N4CCOCC4)nn3)c2C)c1 | · | · | · | · | – | ·
COc1cccc(-c2nnc(SCC(=O)OC(C)C)n2Cc2ccco2)c1 | – | – | – | – | 72.5 | –
CN(C)CCNC(=O)Cn1ccc2cc(S(=O)(=O)N3CCCCC3)ccc21 | · | · | · | · | – | ·
COc1ccc(C2c3c(-c4cc(Cl)c(C)cc4O)n[nH]c3C(=O)N2Cc2cccnc2)cc1OC (stereo not drawn) | – | – | – | – | – | –
CC(=O)c1ccc(OCCOc2ccc([N+](=O)[O-])cc2)cc1 | · | · | · | · | – | ·
CCCS(=O)(=O)c1c(S(=O)(=O)CCC)c2ccc(C(N)=O)cn2c1C(=O)c1ccc(OC)cc1 | – | – | – | – | 60 | –
Cc1[nH]c(=S)c(C#N)c(C)c1C(=O)Nc1ccccc1 | – | – | – | – | 95.0 | –
COc1ccc(-c2nnc(CSc3nnc(-c4ccncc4)n3C3CCCCC3)o2)cc1OC | – | – | – | – | – | –
CCCCCCCCCCCCS(=O)(=O)CCC(=O)O | – | · | · | – | – | ·
Cc1cccc(NC(=S)NNC(=O)c2ccccc2OC(F)F)c1 | · | – | – | – | 72 | –
Oc1cccc2ccc[n+](CC(O)Cn3c4ccccc4c4ccccc43)c12 (stereo not drawn) | – | – | – | 38.0 | – | –
Cc1nnc(SCC(=O)Nc2ccc([N+](=O)[O-])cc2)n1C | · | · | · | · | – | ·
Cc1cc(-n2c(C)cc(C(=O)CSc3ncnc4ccccc34)c2C)no1 | – | – | – | – | 84.1 | –
CCc1nc(SCC(=O)c2ccc(C)c(C)c2)n[nH]1 | – | – | – | – | 99.0 | –
CCn1c(-c2ccc(C(C)(C)C)cc2)n[nH]c1=S | – | – | – | – | – | –
SMILES | HSV augment | ABCG2 block | ABCB1 inh | p47phox inh | PHOSPHO1 block | PKD1 inh
CCN1C(=S)SC(=O)C1=C1C=C(C)N(Cc2ccco2)C(C)=C1 | · | – | – | – | 66.3 | –
Cc1ccc(NC(=O)CCNS(=O)(=O)c2ccc3c(c2)CCC(=O)N3)cc1F | · | · | · | · | 70 | ·
Cn1ccnc1SCC(=O)Nc1ccc(Oc2ccccc2)cc1 | – | – | – | – | 83.5 | –
O=CN1CCN(S(=O)(=O)c2ccc(S(=O)(=O)NC3CCCCC3)cc2)CC1 | · | · | · | · | – | ·
Cc1ccc2[nH]c(C(=O)O)c(NC(=O)[C@@H]3C[C@@H]3c3ccccc3)c2c1 | – | · | · | 113 | – | ·
O=C(/C=C\c1ccco1)Nc1nc(-c2ccccc2)cs1 | – | – | – | – | – | –
CS(=O)(=O)N(Cc1ccccc1)c1ccc(C(=O)N2CCN(c3cccc(Cl)c3)CC2)cc1 | – | – | – | – | – | –
O=C(O)c1cc(-c2ccc(/C=C3\NC(=O)N(c4ccccc4)C3=O)o2)ccc1Cl | – | · | · | – | 67 | ·
Cc1noc(C)c1C(=O)N1CCN(S(=O)(=O)c2cccc(Cl)c2Cl)CC1 | – | · | · | – | – | ·
O=C(NCC1CCCO1)c1ccc2c(c1)C(=O)N(c1cccc([N+](=O)[O-])c1)C2=O (stereo not drawn) | · | · | · | · | – | ·
COc1ccc(CC(=O)NNC(=O)c2nn(Cc3ccccc3)c(=O)c3ccccc23)cc1OC | – | · | · | 142 | – | ·
COc1ccc(CCNC(=O)C/C(C)=N/NC(=O)c2ccc(Cl)cc2Cl)cc1OC | · | · | · | · | – | ·
CCCCCC[C@@H]([C@@H](C)O)n1cnc2c(N)ncnc21 | – | · | · | · | · | ·
COc1ccc(Cn2c(SCc3ccc(C)cc3)nc3cc(OC)c(OC)cc3c2=N)cc1Cl | – | – | – | 35 | – | –
Cc1cccc(NC(=O)CSCc2cc(=O)n3nc(C4CC4)sc3n2)c1 | · | · | · | · | – | ·
CCc1nnc(NC(=O)c2sc3nc4cc(C)ccc4cc3c2N)s1 | · | – | – | – | 99 | –
CCCCCCCCCCCCCCCC(O)C(N)CO (stereo not drawn) | – | – | – | 84.3 | – | –
Cc1ccc(-n2c(O)c(C=NC3CCS(=O)(=O)C3)c3ccccc3c2=O)c(C)c1 (stereo not drawn) | – | · | · | – | – | ·
O=c1[nH]c(=S)[nH]c(O)c1N=Nc1ccc(-c2ccccc2)cc1[N+](=O)[O-] | – | – | – | 70 | – | –
COc1ccccc1/C=C1\NC(=S)N(CC2CCCO2)C1=O (stereo not drawn) | – | – | – | – | 97 | –
Cc1ccc(NC(=O)C2CCN(S(=O)(=O)c3ccc4c(c3)CC(C)N4C(=O)C3CCC3)CC2)nc1 (stereo not drawn) | · | · | · | · | 75 | ·
CCN1CCc2c(OCC(=O)Nc3ccc(C)cc3)cccc2C1=O | · | · | · | · | 62 | ·
COC(=O)CCC/C=C1/SCC(NC(=O)c2ccccc2)C1O (stereo not drawn) | – | – | – | – | – | –
Cc1cc(C(=O)CSc2ccccc2)cc(C)c1O | · | · | · | · | – | ·
COc1ccccc1CNC(=O)C1CCCN(S(=O)(=O)c2cccc3nonc23)C1 (stereo not drawn) | · | · | · | · | – | ·
SMILES | HSV augment | ABCG2 block | ABCB1 inh | p47phox inh | PHOSPHO1 block | PKD1 inh
CN(C)/C(=N\S(=O)(=O)c1ccc(Cl)cc1)c1ccc(F)cc1 | · | · | · | · | – | ·
Cc1ccccc1-n1c(=O)c2ccccc2n2cnnc12 | – | – | – | – | – | –
CC(C)n1c(=S)[nH]c2c1c(=O)[nH]c(=O)n2C | – | – | – | – | 62.0 | –
CCOc1ccccc1NC(=O)c1cc(-c2ccncc2)nc2c(Cl)cccc12 | – | – | – | 40 | – | –
C[c-]1[c-](C)[c-](C)[c-](C)[c-]1C.[Fe].c1cc2nccc(N3CCCC3)[c-]2c1 (stereo not drawn) | – | · | · | 30! | – | ·
Cc1cccc(CC(C)NC(=O)c2oc3c(F)cccc3c2C)n1 (stereo not drawn) | · | · | · | · | – | ·
CCc1nc2cccnc2n1-c1ccc(CC(=O)NC(C)CC)cc1 (stereo not drawn) | · | · | · | · | – | ·
O=[N+]([O-])c1ccccc1/C=C/C=N/n1c(-c2ccccc2)n[nH]c1=S | – | – | – | – | – | –
COC(=O)C1=C(C)N(CCCC(=O)O)C(=O)NC1c1cccs1 (stereo not drawn) | – | – | 45 | – | – | –
CCC(C)(C)NC(=O)c1ccc2c(c1)OCCO2 | – | – | – | – | – | –
CC1CCCN(C(=O)C2CCN(c3nc(-c4ccccc4)nc4c3CCC4)CC2)C1 (stereo not drawn) | · | · | · | · | 65.8 | ·
CCOc1ccc(NC(=O)CCNS(=O)(=O)c2ccc3c(c2)CCC(=O)N3)cc1 | – | – | – | – | – | –
